Laboratory results from article PMC9907348 (Molecular Pharmaceutics, 2023).

Test: Intravital two-photon microscopy of renal disposition
Type: in vivo, Munich Wistar Frömter rats
Conditions: rat; for course of subapical brush border fluorescence / vascular fluorescence after infusion: single iv bolus ∼300 μg/kg; for course of subapical brush border fluorescence: infusion movie ∼2 min 10 s to 300 s
How it was run: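 Munich Wistar Frömter rats (9–12 weeks), fed ad libitum, with temperature monitored. Outer-cortex glomeruli with visible S1 proximal tubule openings were marked before a bolus of TAMRA- or TAMRA/QSY7-labelled peptide via an indwelling jugular line. 40 kDa FITC-dextran outlined the brush border. Two-photon excitation was at 800 nm (2.0% transmissivity), imaging for ~60 min. Fluorescence was measured over capillary-loop and subapical brush border regions.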

[1] = iv, postinjection, 40 kDa FITC-dextran given just before
[2] = intravital two-photon microscopy
[3] = iv, intravital two-photon microscopy

Substance | time at which fluorescence was detected within apical vesicular arrangements [1] | time at which fluorescence within apical vesicular arrangements became marked [1] | course of subapical brush border fluorescence | vascular fluorescence after infusion [2] | glomerular filtration [3] | proximal tubule (PTEC) binding and endocytosis [3]
5-TAMRA-QSY7 exenatide [FRET-Ex] | ≤ 80 s | ≤ 200 s | protracted linear increase | virtually undetectable |  | 
5-TAMRA exenatide [TAMRA-Ex] |  |  | rapid appearance | immediate and pronounced detection of fluorescence | rapid glomerular filtration | rapid and extensive proximal tubule binding and endocytosis
